From ChEMBL document CHEMBL1128687, “5-Methyl-6-phenyl-1,3,5,6-tetrahydro-3,6-methano-1,5-benzodiazocine-2,4-dione (BA 41899): representative of a novel class of purely calcium-sensitizing agents” (J Med Chem, 1995) come the findings set out here.

The species named for experiment [1] is Sus scrofa. The experiment can be described thus: Maximal activation of porcine myocardial skinned fibers at 40 uM free [Ca2+] without compound. Format: functional.
The species named for experiment [2] is Cavia porcellus. The experiment can be described thus: Positive inotropic effect, increased isometric tension on guinea pig heart. Format: functional. A digest of the protocol:
(§1)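 Left atria from urethane-anaesthetized guinea pigs in Krebs–Henseleit medium at 32 °C, electrically stimulated isometrically at 2.5 s⁻¹ (also 0.25 s⁻¹); compound applied at 1–100 μM after equilibration, exposure up to 60 min; twitch force recorded, EC50 as concentration giving half-maximal effect.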

For experiment [3], the species on record is Sus scrofa. The experiment can be described thus: Increased [Ca2+] activated force in porcine myocardial skinned fibers. Format: functional. As to conditions: Myocardium.
For experiment [4], the species on record is Sus scrofa. The experiment can be described thus: Reduced [Ca2+] activated force development on porcine skinned myocardial fibers at 100 uM. Format: functional. On the set-up: scale not given: the % may be the effect or the level left.
The species named for experiment [5] is Sus scrofa. The experiment can be described thus: Increase in [Ca2+] activated force in porcine myocardial skinned fibers. Format: functional, Myocardium.
The species named for experiment [6] is Sus scrofa. The experiment can be described thus: Maximal activation of porcine myocardial skinned fibers at 40 uM [Ca2+] with 100 uM compound. Format: functional.
Experiment [7] deals with T1, Alpha-2A adrenergic receptor (Homo sapiens) (UniProt P08913).
T1 sequence (whole entry): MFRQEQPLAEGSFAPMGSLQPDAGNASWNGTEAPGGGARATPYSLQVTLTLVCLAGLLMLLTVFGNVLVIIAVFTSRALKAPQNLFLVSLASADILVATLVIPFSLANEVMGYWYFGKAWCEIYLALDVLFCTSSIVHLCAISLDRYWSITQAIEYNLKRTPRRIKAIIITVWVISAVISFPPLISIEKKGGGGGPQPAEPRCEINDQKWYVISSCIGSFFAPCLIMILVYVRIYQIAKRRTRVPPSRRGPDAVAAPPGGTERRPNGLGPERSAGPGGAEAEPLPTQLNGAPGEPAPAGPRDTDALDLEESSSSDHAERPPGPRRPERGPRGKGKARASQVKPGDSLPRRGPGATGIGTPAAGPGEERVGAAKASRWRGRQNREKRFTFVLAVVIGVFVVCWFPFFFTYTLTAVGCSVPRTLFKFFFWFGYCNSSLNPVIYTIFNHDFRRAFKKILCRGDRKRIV
The experiment can be described thus: Effect against Alpha-2 adrenergic receptor using clonidine as ligand; No effect. The conditions noted are these: Cavia porcellus.

Experiment [8] addresses Histamine H1 receptor (Cavia porcellus) (UniProt P31389). The experiment can be described thus: Effect against histamine H1 receptor; No effect.
Experiment [9] has as its target T2, Alpha-1A adrenergic receptor (Homo sapiens) (UniProt P35348).
T2 sequence (whole entry): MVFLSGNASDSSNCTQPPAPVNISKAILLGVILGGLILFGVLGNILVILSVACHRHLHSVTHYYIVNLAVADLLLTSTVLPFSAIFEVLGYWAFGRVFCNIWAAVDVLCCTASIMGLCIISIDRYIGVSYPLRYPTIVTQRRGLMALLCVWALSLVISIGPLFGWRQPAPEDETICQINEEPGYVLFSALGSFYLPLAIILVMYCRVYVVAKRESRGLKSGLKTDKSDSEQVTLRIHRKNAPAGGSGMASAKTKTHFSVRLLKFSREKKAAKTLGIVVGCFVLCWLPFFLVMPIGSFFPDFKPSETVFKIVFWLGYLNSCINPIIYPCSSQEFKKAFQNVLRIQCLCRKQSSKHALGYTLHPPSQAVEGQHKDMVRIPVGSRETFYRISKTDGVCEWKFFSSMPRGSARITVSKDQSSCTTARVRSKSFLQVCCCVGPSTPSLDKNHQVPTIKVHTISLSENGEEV
The experiment can be described thus: Effect against Alpha-1 adrenergic receptor using prazosin as ligand; No effect. The conditions noted are these: Cavia porcellus.

Experiment [10] concerns the target Beta-1 adrenergic receptor (Cavia porcellus) (UniProt B0FL73). The experiment can be described thus: Effect against Beta-1 adrenergic receptor using dehydroalprenolol as ligand; No effect.
For experiment [11], the species on record is Cavia porcellus. The experiment can be described thus: Activating effect on Sarcolemmal Ca+2 channel uptake was determined. Format: functional.
The target in experiment [12] is Phosphodiesterase 4 (Homo sapiens) (UniProt P27815+Q08499+Q07343+Q08493). The experiment can be described thus: Inhibition of Phosphodiesterase 4. Format: protein assay. The conditions noted are these: Cavia porcellus.
The species named for experiment [13] is Cavia porcellus. The experiment can be described thus: Inhibition of desmethoxyverapamil binding to Sarcolemmal Ca+2 channel (No effect).
For experiment [14], the species on record is Cavia porcellus. The experiment can be described thus: Activating effect on Sarcolemmal Ca+2 ATPase was determined.
The species named for experiment [15] is Sus scrofa. The experiment can be described thus: Increased contractile response in skinned myocardial fibers in presence of 0.1-10 uM free [Ca2+]. Format: functional. As to conditions: Myocardium.
In experiment [16] the target is GABA-A receptor; anion channel (Homo sapiens) (UniProt P14867+P47870+P18507+P28472+P48169+Q99928+Q9UN88+P34903+O00591+O14764+Q8N1C3+P18505+P78334+P47869+P31644+Q16445). The experiment can be described thus: Binding affinity against GABA-A benzodiazepine receptor using flunitrazepam. As to conditions: Cavia porcellus. Format: protein-complex assay.
For experiment [17], the species on record is Cavia porcellus. The experiment can be described thus: Inotropic effect at 100 uM; Loses most of its inotropic activity due to resting tension. Format: functional. The method, boiled down:
as §1

For experiment [18], the species on record is Sus scrofa. The experiment can be described thus: Increased [Ca2+] activated force in porcine myocardial skinned fibers (Not effective). Format: functional, Myocardium.
The species entered for experiment [19] is Sus scrofa. The experiment can be described thus: Effect on porcine myocardial skinned fibers at 1-100 uM (ineffective). Format: functional.
Experiment [20] is filed under the species Sus scrofa. The experiment can be described thus: Increase in [Ca2+] activated force in porcine myocardial skinned fibers (ineffective). The class given is functional. As to conditions: Myocardium.
For experiment [21], the species on record is Sus scrofa. The experiment can be described thus: Increase in isometric force in myocardial skinned fibres at 100 uM with free [Ca2+]. The class given is functional, Myocardium.
Experiment [22] is filed under the species Cavia porcellus. The experiment can be described thus: Reduced spontaneous beating frequency at 1-100 uM in guinea pig heart. The class given is functional. A digest of the protocol: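 Right atria from urethane-anaesthetized guinea pigs, mounted isometrically in Krebs–Henseleit medium at 32 °C; spontaneous sinus-node beating rate recorded over 1–100 μM compound; EC50 taken as concentration giving half-maximal effect.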

For experiment [23], the species on record is Sus scrofa. The experiment can be described thus: Increase in isometric force of myocardial skinned fibres at 30 uM with free [Ca2+]. The class given is functional.
For experiment [24], the species on record is Sus scrofa. The experiment can be described thus: Increased [Ca2+] activated force in porcine myocardial skinned fibers by racemic mixture. The class given is functional. As to conditions: Myocardium.
The species entered for experiment [25] is Sus scrofa. The experiment can be described thus: Increase in isometric force of porcine myocardial skinned fibers at 30 uM. The class given is functional.

Calls of active or inactive are those of the source. The rule behind the calls is not given here.

Chain of Histamine H1 receptor (Cavia porcellus) (P31389 whole entry): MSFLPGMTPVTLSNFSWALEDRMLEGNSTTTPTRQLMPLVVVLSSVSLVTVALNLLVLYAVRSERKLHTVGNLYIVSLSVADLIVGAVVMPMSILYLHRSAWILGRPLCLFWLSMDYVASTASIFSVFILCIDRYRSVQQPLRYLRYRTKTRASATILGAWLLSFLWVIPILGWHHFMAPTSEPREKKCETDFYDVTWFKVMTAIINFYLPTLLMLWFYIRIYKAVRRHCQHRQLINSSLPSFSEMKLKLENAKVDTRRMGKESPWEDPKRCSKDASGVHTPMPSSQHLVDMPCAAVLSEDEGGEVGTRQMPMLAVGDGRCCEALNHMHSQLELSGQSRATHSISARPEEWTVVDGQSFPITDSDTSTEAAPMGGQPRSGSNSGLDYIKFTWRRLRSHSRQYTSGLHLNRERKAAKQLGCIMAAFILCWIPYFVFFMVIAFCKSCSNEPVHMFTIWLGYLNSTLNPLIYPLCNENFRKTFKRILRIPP
Chain of Beta-1 adrenergic receptor (Cavia porcellus) (B0FL73 1-467): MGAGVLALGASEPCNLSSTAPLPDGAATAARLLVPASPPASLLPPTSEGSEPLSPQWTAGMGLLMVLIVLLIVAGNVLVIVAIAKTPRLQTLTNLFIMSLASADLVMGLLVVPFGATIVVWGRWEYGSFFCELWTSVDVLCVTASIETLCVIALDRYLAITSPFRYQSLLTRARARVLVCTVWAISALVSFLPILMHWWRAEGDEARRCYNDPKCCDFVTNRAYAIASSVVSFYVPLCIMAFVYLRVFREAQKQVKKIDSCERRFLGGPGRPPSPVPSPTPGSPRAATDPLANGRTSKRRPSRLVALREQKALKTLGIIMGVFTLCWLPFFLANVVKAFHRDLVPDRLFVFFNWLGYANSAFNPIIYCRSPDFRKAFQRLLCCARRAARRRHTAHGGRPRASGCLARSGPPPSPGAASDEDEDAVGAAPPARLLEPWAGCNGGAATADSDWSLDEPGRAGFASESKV

Take `CN1C(=O)C2CC1(c1ccccc1)c1ccccc1NC2=O` (single isomer, unassigned; (+)) [listing 1 of 2 here]: the EC50 in the experiment filed under Sus scrofa [1] was found to be 3 µM; in the experiment filed under Cavia porcellus [2], 8 µM; in the experiment listed under Sus scrofa [3] it was 10 µM; in the experiment listed under Sus scrofa [6] it was 0.3 µM. Moreover, the Effect was found to be 40% in the experiment listed under Cavia porcellus [2], 17% in the experiment listed under Sus scrofa [4] and 280% in the experiment filed under Sus scrofa [5].
Take `CN1C(=O)C2CC1(c1ccccc1)c1ccccc1NC2=O` (single isomer, unassigned; (+)) [listing 2 of 2 here]: the Effect entry (in experiment [7]; in experiment [8]; in experiment [9]; in [10]; in the experiment filed under Cavia porcellus [11]; in [12]) was “inactive” each time. For the same compound, the Effect result (in the experiment filed under Cavia porcellus [13]; in the experiment listed under Cavia porcellus [14]; in [16]) was “inactive” in each case. The Effect result in the experiment listed under Sus scrofa [15] is “Active”. For the same compound, the outcome in the experiment listed under Cavia porcellus [17] was inactive.
Turning to `CN1C(=O)C2CC1(c1ccccc1)c1ccccc1NC2=O` (single isomer, unassigned; (-)) [listing 1 of 2 here], the EC50 entry in the experiment filed under Sus scrofa [18] was “Not Active”.
For the compound `CN1C(=O)C2CC1(c1ccccc1)c1ccccc1C(=O)N2` (centres undefined), the Effect entry in the experiment listed under Sus scrofa [19] was “inactive”.
Take `CN1C(=O)C2CC1(c1ccccc1)c1ccccc1NC2=O` (single isomer, unassigned; (-)) [listing 2 of 2 here]: the Effect result in the experiment listed under Sus scrofa [20] was “inactive”.
Regarding `CN1C(=O)C2CC1(c1ccccc1)c1ccccc1NC2=O` (stereo in doubt), the concentration giving a half-maximal response (EC50) in the experiment filed under Cavia porcellus [2] (Cavia porcellus, Heart) came to 15 µM; in the experiment filed under Sus scrofa [24] it was 20 µM. Besides, the Effect in the experiment filed under Sus scrofa [21] and in the experiment filed under Sus scrofa [23] was 60% throughout. In the experiment listed under Cavia porcellus [22], this compound returned a Reduction of 55%.
Turning to `CN1C(=O)C2(c3ccccc3)CC1C(=O)Nc1ccccc12` (centres undefined), in the experiment filed under Sus scrofa [19], the Effect entry is “inactive”.
Consider `CN1C(=O)C2(c3ccccc3)CC1NC(=O)c1ccccc12` (centres undefined), for which, in the experiment filed under Sus scrofa [19], the Effect entry was “inactive”.
For the compound `COc1ccc(C(=O)N2CCCc3cc(C4=NNC(=O)SC4C)ccc32)cc1OC` (centres undefined), the Effect in the experiment listed under Sus scrofa [25] was 400%.

As usually defined, the EC50 is the concentration giving half of the maximal effect.
